In assay [1] the target is Estrogen receptor beta (Homo sapiens) (UniProt Q92731). Briefly: Activation of human estrogen receptor beta expressed in HEK293 cells at 10 uM beta-galactosidase reporter gene assay relative to 3,17-beta-estradiol. Type of assay: cell-based. In short, it runs like this:
(§1)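 HEK293 cells seeded a day ahead in phenol-free DMEM with 5% delipidated FBS. Calcium phosphate transfection for 4 h with 5 ng ERα or ERβ expression vector, 75 ng pERE2TATA-LUC reporter and 20 ng pCMVβ control. Test compound at 10 µM (vehicle 0.1% v/v) for 24 h. Luciferase normalized to β-galactosidase. Activity = 100% × (test − vehicle)/(10 nM E2 − vehicle). Mean of ≥3 independent transfections.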

Assay [2] concerns the target T1, Estrogen receptor (Homo sapiens) (UniProt P03372).
T1 sequence (whole entry): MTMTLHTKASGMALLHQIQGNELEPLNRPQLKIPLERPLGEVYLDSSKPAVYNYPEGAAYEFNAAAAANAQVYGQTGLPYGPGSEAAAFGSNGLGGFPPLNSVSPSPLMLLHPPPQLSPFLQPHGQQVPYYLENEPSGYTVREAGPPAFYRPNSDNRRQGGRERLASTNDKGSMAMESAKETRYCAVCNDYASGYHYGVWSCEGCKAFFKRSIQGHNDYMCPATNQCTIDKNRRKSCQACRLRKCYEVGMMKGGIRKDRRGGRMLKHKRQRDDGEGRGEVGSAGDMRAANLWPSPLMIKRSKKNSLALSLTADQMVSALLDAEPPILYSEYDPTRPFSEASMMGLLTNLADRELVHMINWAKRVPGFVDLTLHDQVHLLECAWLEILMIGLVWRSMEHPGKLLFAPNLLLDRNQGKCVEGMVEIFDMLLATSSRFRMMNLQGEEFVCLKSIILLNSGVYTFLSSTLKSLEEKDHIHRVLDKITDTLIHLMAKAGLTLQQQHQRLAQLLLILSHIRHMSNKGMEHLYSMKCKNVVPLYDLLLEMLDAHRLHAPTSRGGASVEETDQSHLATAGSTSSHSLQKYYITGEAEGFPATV
In words: Activation of human estrogen receptor alpha expressed in HEK293 cells at 10 uM by beta-galactosidase reporter gene assay relative to 3,17 beta-estradiol. Format: cell-based. An outline of the steps: as §1
A general note: Reporter assays use an easily measured gene product as a stand-in for the process of interest.

The structures appear in SMILES notation. “And” between values parts separate entries of the source, which are not always exact repeats. Equal values may be shown once.

Sequence of Estrogen receptor beta (Homo sapiens) (Q92731 whole entry): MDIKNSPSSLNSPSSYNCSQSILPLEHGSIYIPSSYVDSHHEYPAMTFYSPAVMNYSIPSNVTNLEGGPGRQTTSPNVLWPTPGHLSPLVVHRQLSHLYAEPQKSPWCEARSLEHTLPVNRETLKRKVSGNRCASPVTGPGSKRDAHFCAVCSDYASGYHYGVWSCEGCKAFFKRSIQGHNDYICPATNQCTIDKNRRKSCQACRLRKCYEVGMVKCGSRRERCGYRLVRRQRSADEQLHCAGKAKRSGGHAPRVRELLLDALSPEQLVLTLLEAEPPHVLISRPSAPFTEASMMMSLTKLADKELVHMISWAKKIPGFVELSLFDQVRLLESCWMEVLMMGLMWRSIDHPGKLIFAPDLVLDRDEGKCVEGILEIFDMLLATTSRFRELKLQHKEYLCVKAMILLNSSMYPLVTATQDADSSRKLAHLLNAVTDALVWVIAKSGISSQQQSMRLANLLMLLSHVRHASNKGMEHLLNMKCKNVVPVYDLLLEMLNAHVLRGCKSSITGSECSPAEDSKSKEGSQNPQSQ

`c1ccc(CC2CC(c3ccccc3)=NO2)cc1` (stereo not drawn): in assay [1], the Activity is 12.8% and 6.6%.

Turning to `COC(CCc1ccccc1)CC(=O)CCCc1ccccc1` (stereo not drawn), the Activity was 3.1% in assay [2] and -14.6% in assay [1].

Turning to `c1ccc(CCC2CC(c3ccccc3)=NO2)cc1` (single isomer, unassigned; 10b), the Activity in assay [2] was 1.1%; in assay [1], -6%.

Turning to `COc1cc2ccccc2cc1CC(CC(=O)Cc1ccc2ccccc2c1)OC` (stereo not drawn), the Activity was 14.8% in assay [2] and 2% in assay [1].

As to `O=C(Cc1ccccc1)CC(O)c1ccccc1` (stereo not drawn), the Activity in assay [2] was determined as 0.8%; in assay [1], 1.6%.

As for `O=C(CCCc1ccccc1)CC(O)CCc1ccccc1` (stereo not drawn), the figures for the Activity in assay [2] and in assay [1] were 2.2% and -7.1%, respectively.

Regarding `Oc1ccc(CC2CC(CCc3ccccc3)=NO2)cc1` (single isomer, unassigned; 69b), the results for the Activity in assay [2] and in assay [1] were 105% and 42.4%, respectively.

Regarding `c1ccc(CCC2=NOC(Cc3cccc4ccccc34)C2)cc1` (single isomer, unassigned; 52a), the figures for the Activity in assay [2] and in assay [1] were 34.1% and 10.5%, respectively.

As to `O=C(CCCc1ccccc1)CC(O)Cc1ccccc1` (stereo not drawn), the Activity in assay [2] was 24.7%; in assay [1], 9.1%.

Regarding `O=C(Cc1ccccc1)CC(O)CCc1ccccc1` (stereo not drawn), the Activity in assay [2] stood at 4.3%; in assay [1], 0.2%.

Take `CS(C)=C(C(=O)CCc1ccccc1)C(=O)Cc1ccccc1`: the Activity in assay [2] is 0.5%; in assay [1], -7.1%.

As for `Oc1ccccc1CCC1=NOC(Cc2ccccc2)C1` (stereo not drawn), the Activity in assay [2] is 111%; in assay [1], 18.4%.

As for `COc1ccc(CC2CC(CCc3ccccc3)=NO2)cc1` (single isomer, unassigned; 50b), the figures for the Activity in assay [2] and in assay [1] were 16.1% and 13.2%, respectively.

For the compound `Oc1ccc(CCC2=NOC(Cc3ccccc3)C2)cc1` (single isomer, unassigned), the Activity turned out to be 24.3% in assay [2] and 41.5% in assay [1].

Take `Oc1ccc(CC2CC(CCc3ccccc3O)=NO2)cc1` (single isomer, unassigned; 75a): the Activity in assay [2] amounted to 20.4%; in assay [1], 2.5%.

On to `CS(C)=C(C(=O)CCc1ccccc1)C(=O)CCc1ccccc1`, for which the values for the Activity in assay [2] and in assay [1] were 1% and 0.3%, respectively.

`O=C(CCCc1ccccc1)CC(O)c1ccccc1` (single isomer, unassigned; 24a): the results for the Activity in assay [2] and in assay [1] were 91.4% and 147%, respectively.

Regarding `Oc1ccc(CC2CC(CCc3ccccc3)=NO2)cc1` (single isomer, unassigned; 69a), the Activity was determined as 34.2% in assay [2] and 9.1% in assay [1].

`COc1ccc(CC(O)CC(=O)CCc2ccccc2)cc1` (single isomer, unassigned; 54b): the Activity in assay [2] is 1.3%; in assay [1], 1.2%.

In the case of `Oc1ccc(CCC2=NOC(Cc3ccc(F)cc3)C2)cc1` (single isomer, unassigned), the Activity in assay [2] stood at 77.8%; in assay [1] it was 28.4%.

Regarding `CS(C)=C(C(=O)CCCc1ccccc1)C(=O)Cc1ccccc1`, the Activity in assay [2] was 3.7%; in assay [1], -1.7%.

As for `COc1ccccc1CC(CC(=O)Cc1ccc2ccccc2c1)OC` (single isomer, unassigned), the Activity in assay [2] and in assay [1] was 0.3% throughout.

Take `CS(C)=C(C(=O)CCCc1ccccc1)C(=O)CCc1ccccc1`: the Activity in assay [2] was 0.6%; in assay [1], -4.6%.

Turning to `O=C(CCc1ccccc1)CC(O)c1ccccc1` (single isomer, unassigned; 23a), the Activity in assay [2] was determined as 78.8%; in assay [1], 20.5%.

Turning to `COC(CC(=O)Cc1ccc(F)cc1)Cc1cccc2ccccc12` (single isomer, unassigned; 62b), the Activity in assay [2] is 4.5%; in assay [1] it was -0.5%.

Turning to `Fc1ccc(CC2CC(CCc3ccccc3)=NO2)cc1` (stereo not drawn), the Activity in assay [2] was determined as 99.2%; in assay [1] it was 11.2%.

With `COC(CC(=O)CCc1ccccc1)Cc1ccccc1` (stereo not drawn), the Activity came to 9.9% in assay [2] and 1.3% in assay [1].

As for `O=C(Cc1ccccc1)CC(O)Cc1ccccc1` (stereo not drawn), the values for the Activity in assay [2] and in assay [1] were 8.4% and 1.7%, respectively.

With `COc1ccc(CC(O)CC(=O)CCc2ccccc2)cc1` (single isomer, unassigned; 54a), the Activity in assay [2] is 1.6%; in assay [1], -0.8%.

With `Oc1ccccc1CCC1=NOC(Cc2ccc(F)cc2)C1` (single isomer, unassigned; 73a), the Activity in assay [2] stood at 82%; in assay [1] it was 3.4%.

`c1ccc(CCC2CC(c3ccccc3)=NO2)cc1` (single isomer, unassigned; 10a): the Activity in assay [2] came to 22.8%; in assay [1], 8.5%.

On to `c1ccc(CC2=NOC(Cc3ccccc3)C2)cc1` (single isomer, unassigned; 14a), for which the Activity in assay [2] is -1.3%; in assay [1], -0.2%.

Take `Oc1ccc(CCC2=NOC(Cc3ccc(F)cc3)C2)cc1` (stereo not drawn): the Activity in assay [2] was determined as 5.7%; in assay [1] it was 4.4%.

On to `COc1ccccc1CC(=O)CC(Cc1ccc2ccccc2c1)OC` (single isomer, unassigned; 66b), for which the results for the Activity in assay [2] and in assay [1] were 4.3% and -0.5%, respectively.

With `Oc1ccccc1CCC1=NOC(Cc2ccccc2)C1` (single isomer, unassigned), the Activity in assay [2] was 39.7%; in assay [1], 30.5%.

As to `COc1ccc(CC(CC(=O)CCc2ccccc2)OC)cc1` (stereo not drawn), the Activity was determined as 28.5% in assay [2] and 4% in assay [1].

Regarding `COC(CCc1ccccc1)CC(=O)CCc1ccccc1` (stereo not drawn), the Activity in assay [2] was 14.5%; in assay [1], 19.5%.

Consider `Oc1cccc(CCC2=NOC(Cc3ccccc3)C2)c1` (stereo not drawn), for which the Activity is 15.7% in assay [2] and -2.5% in assay [1].

As to `c1ccc(CCC2=NOC(Cc3ccccc3)C2)cc1` (stereo not drawn), the Activity in assay [2] stood at 38.2%; in assay [1], 1.3%.

In the case of `O=C(CCc1ccccc1)CC(O)c1ccccc1` (single isomer, unassigned; 23b), the Activity in assay [2] stood at 25.3%; in assay [1], 2.8%.

Take `COc1ccccc1CC(=O)CC(Cc1ccc2ccccc2c1)OC` (single isomer, unassigned; 66a): the figures for the Activity in assay [2] and in assay [1] were 3.5% and -0.5%, respectively.

Regarding `O=C(CCc1ccccc1)CC(=O)CCc1ccccc1`, the results for the Activity in assay [2] and in assay [1] were 0.6% and 0.3%, respectively.

Consider `c1ccc(CCC2=NOC(CCc3ccccc3)C2)cc1` (single isomer, unassigned; 18a), for which the Activity in assay [2] amounted to 3.4%; in assay [1] it was 0.2%.

`O=C(CC(O)CCc1ccccc1)c1ccccc1` (stereo not drawn): the Activity in assay [2] was 13%; in assay [1], 15.4%.

Turning to `Oc1cccc(CCC2=NOC(Cc3ccccc3)C2)c1` (single isomer, unassigned), the Activity was determined as 19.2% in assay [2] and 6.7% in assay [1].

With `O=C(CCc1ccccc1)CC(O)Cc1cccc2ccccc12` (stereo not drawn), the Activity turned out to be 12.1% in assay [2] and 1.7% in assay [1].

As for `O=C(CC(=O)c1ccccc1)Cc1ccccc1`, the Activity in assay [2] is 5.4%; in assay [1], 9.7%.

As for `COC(CC(=O)CCc1ccccc1)Cc1cccc2ccccc12` (stereo not drawn), the Activity in assay [2] was 35.5%; in assay [1], 2%.

Take `c1ccc(CCCC2=NOC(c3ccccc3)C2)cc1` (stereo not drawn): the Activity in assay [1] was 17.2% and -3.1%.

As to `CS(C)=C(C(=O)Cc1ccccc1)C(=O)c1ccccc1`, the Activity in assay [2] is -1.2%; in assay [1], 5.8%.

With `Oc1ccc(CCC2=NOC(Cc3ccccc3)C2)cc1` (stereo not drawn), the Activity in assay [2] is 171%; in assay [1] it was 143%.

`Fc1ccc(CC2CC(CCc3ccccc3)=NO2)cc1` (single isomer, unassigned): the values for the Activity in assay [2] and in assay [1] were 28.9% and 7.4%, respectively.

For the compound `c1ccc(CCCC2=NOC(Cc3ccccc3)C2)cc1` (single isomer, unassigned), the Activity in assay [2] was found to be 28.1%; in assay [1], 5.1%.

As for `COC(CC(=O)CCc1ccccc1)Cc1ccc2ccccc2c1` (stereo not drawn), the Activity in assay [2] is 30.4%; in assay [1] it was 12.4%.

Turning to `COC(CC(=O)c1ccccc1)Cc1ccccc1` (stereo not drawn), the Activity in assay [2] came out at 0.3%; in assay [1], 18.4%.

`c1ccc(CCC2CC(Cc3ccccc3)=NO2)cc1` (stereo not drawn): the Activity in assay [2] was found to be 7%; in assay [1], 1.2%.

On to `c1ccc(CC2=NOC(c3ccccc3)C2)cc1` (stereo not drawn), for which the Activity in assay [2] was found to be 19.6%; in assay [1] it was 34.4%.

With `c1ccc(CCC2=NOC(Cc3ccc4ccccc4c3)C2)cc1` (single isomer, unassigned; 53a), the Activity was 22.3% in assay [2] and 8.2% in assay [1].

`COc1ccccc1CC(=O)CC(Cc1cccc2ccccc12)OC` (single isomer, unassigned; 63a): the Activity in assay [2] and in assay [1] was 0% throughout.

Consider `O=C(CC(=O)Cc1ccccc1)Cc1ccccc1`, for which the values for the Activity in assay [2] and in assay [1] were 4.3% and 0.1%, respectively.

Source of the values: ChEMBL document CHEMBL1150775, “Synthesis and evaluation of estrogen agonism of diaryl 4,5-dihydroisoxazoles, 3-hydroxyketones, 3-methoxyketones, and 1,3-diketones: a compound set forming a 4D molecular library” (J Med Chem, 2008).
